Data published in ChEMBL document CHEMBL1151981, “Bioactive pyridine-N-oxide disulfides from Allium stipitatum” (J Nat Prod, 2009).
Converted amounts (≈) assume the structure as drawn. The source made the active and inactive calls. The rule behind the calls is not given here.

What was measured:
[1] = system: Mycobacterium tuberculosis; experiment: Upregulation of clpB RNA expression in Mycobacterium tuberculosis H37Rv ATCC 27294 at 2 to 10 ug/ml after 6 hrs by microarray analysis; format: functional, organism-based
Outline: (§1)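 H37Rv grown in 7H9 with 0.2% glycerol, 0.5% BSA fraction V, 0.05% Tween 80, 0.08% NaCl and 0.2% glucose to OD650 0.3. Treated with 2, 5 or 10 µg/mL compound, or matching DMSO, for 6 h. RNA isolated, labelled cDNA hybridised to microarrays. Predictive genes found by class prediction analysis.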

A549 = experiment: Cytotoxicity against human A549 cells after 96 hrs by sulforhodamine B assay; format: functional, cell-based; settings: A549, 96 h
Outline: (§2)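 SRB assay. Cells seeded at 4000/well in DMEM and allowed to attach overnight at 37 °C, 5% CO2. Exposed in quadruplicate to freshly made compound, 0.1–25 µM, for 96 h. Fixed with ice-cold 10% TCA for 30 min, stained with 0.4% SRB in 1% acetic acid for 15 min. Absorbance read at 540 nm as % of untreated control; IC50 derived from means.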

[2] = system: Mycobacterium tuberculosis; experiment: Upregulation of Rv1334 RNA expression in Mycobacterium tuberculosis H37Rv ATCC 27294 at 2 to 10 ug/ml after 6 hrs by microarray analysis; format: functional, organism-based; outline: as §1
[3] = system: Mycobacterium tuberculosis; experiment: Upregulation of Rv0331 RNA expression in Mycobacterium tuberculosis H37Rv ATCC 27294 at 2 to 10 ug/ml after 6 hrs by microarray analysis; format: functional, organism-based; outline: as §1
Staphylococcus aureus [4] = experiment: Antibacterial activity against Staphylococcus aureus SA1199B overexpressing NorA efflux pump after 72 hrs; format: functional
[5] = system: Mycobacterium tuberculosis; experiment: Upregulation of dnaK RNA expression in Mycobacterium tuberculosis H37Rv ATCC 27294 at 2 to 10 ug/ml after 6 hrs by microarray analysis; format: functional, organism-based; outline: as §1
MCF7 = experiment: Cytotoxicity against human MCF7 cells after 96 hrs by sulforhodamine B assay; format: functional, cell-based; settings: MCF7, 96 h; outline: as §2
[6] = system: Mycolicibacterium smegmatis; experiment: Inhibition of fatty acid biosynthesis in Mycobacterium smegmatis assessed as inhibition of [14C]acetate incorporation into soluble lipid at 30 ug/ml treated 2 hrs before [14C]acetate addition measured after 2 hrs of [14C]acetate infusion by whole-cell assay; format: functional, organism-based
Outline: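 Replicating M. smegmatis whole cells exposed to compound at 30 µg/mL for 2 h, then [1-14C]acetate added for a further 2 h. Soluble lipids (mostly fatty acids) extracted and counts per minute compared with untreated control.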

[7] = system: Mycobacterium tuberculosis; experiment: Effect on trxB2 RNA expression in Mycobacterium tuberculosis H37Rv ATCC 27294 at 2 to 10 ug/ml after 6 hrs by microarray analysis; format: functional, organism-based; outline: as §1
Mus musculus [8] = experiment: Toxicity in C57BL/6 mouse assessed as lethality at 300 mg/kg administered as single dose via oral gavage for 3 days measured 2 days after final dose; format: organism-based; design: dose 300 mg/kg, route oral; settings: in vivo, 48 h
Outline: (§3)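 Female C57BL/6 mice, three per dose, got a single oral gavage dose of 30, 100 or 300 mg/kg. Observed at 4 and 6 h after dosing, then twice daily for 1 week. The tabulated data describe 3-day dosing.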

[9] = system: Mycolicibacterium fortuitum; experiment: Antibacterial activity against Mycobacterium fortuitum after 72 hrs; format: functional
Outline: (§4)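 Fast-growing mycobacteria obtained from NCTC; cultures grown on Columbia blood agar with 7% defibrinated horse blood at 37 °C for 72 h before MIC determination. Ethambutol and isoniazid served as positive controls.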

[10] = system: Mycobacterium tuberculosis; experiment: Upregulation of sigH RNA expression in Mycobacterium tuberculosis H37Rv ATCC 27294 at 2 to 10 ug/ml after 6 hrs by microarray analysis; format: functional, organism-based; outline: as §1
[11] = system: Mycobacterium tuberculosis; experiment: Antibacterial activity against Mycobacterium tuberculosis H37Rv ATCC 27294 assessed as decrease in viable bacterial counts at 1.25 ug/ml after 7 days by spot-culture growth inhibition assay; format: functional
[12] = system: Mycolicibacterium smegmatis; experiment: Antibacterial activity against Mycobacterium smegmatis mc2 2700 after 72 hrs; format: functional; settings: mc2 2700, 72 h
[13] = system: Mycobacterium tuberculosis; experiment: Antibacterial activity against Mycobacterium tuberculosis infected in GKO C57BL/6 mouse assessed as bacterial number in spleen at 30 mg/kg/day administered 14 days postinfection via oral gavage for nine consecutive days measured on day 24 postinfection; format: functional
Outline: (§5)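 Female GKO C57BL/6 mice, 8–10 weeks old, infected by low-dose aerosol with M. tuberculosis Erdman (50–100 CFU uptake confirmed day 1). Daily oral gavage in 0.5% methyl cellulose from day 14 for nine consecutive days; isoniazid given at 25 mg/kg/day. Five mice per group, with untreated and pretreatment controls. Lung and spleen CFU log-transformed; one-way ANOVA with Tukey test.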

[14] = system: Mycolicibacterium smegmatis; experiment: Antibacterial activity against Mycobacterium smegmatis after 72 hrs; format: functional; outline: as §4
[15] = system: Mycobacterium tuberculosis; experiment: Upregulation of Rv3054c RNA expression in Mycobacterium tuberculosis H37Rv ATCC 27294 at 2 to 10 ug/ml after 6 hrs by microarray analysis; format: functional, organism-based; outline: as §1
[16] = system: Mycobacterium tuberculosis; experiment: Upregulation of dnaJ RNA expression in Mycobacterium tuberculosis H37Rv ATCC 27294 at 2 to 10 ug/ml after 6 hrs by microarray analysis; format: functional, organism-based; outline: as §1
[17] = system: Mycobacterium tuberculosis; experiment: Upregulation of hsp RNA expression in Mycobacterium tuberculosis H37Rv ATCC 27294 at 2 to 10 ug/ml after 6 hrs by microarray analysis; format: functional, organism-based; outline: as §1
Staphylococcus aureus [18] = experiment: Antibacterial activity against Staphylococcus aureus EMRSA15 after 72 hrs; format: functional; settings: EMRSA15, 72 h
Outline: (§6)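 S. aureus strains tested in a MIC assay; norfloxacin and oxacillin used as positive controls.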

HT-29 = experiment: Cytotoxicity against human HT-29 cells after 96 hrs by sulforhodamine B assay; format: functional, cell-based; settings: HT-29, 96 h; outline: as §2
[19] = Toxicity in C57BL/6 mouse assessed as maximum tolerated dose administered as single dose via oral gavage for 3 days measured 6 hrs after final dose; format: organism-based; settings: in vivo; outline: as §3
Mus musculus [20] = experiment: Toxicity in C57BL/6 mouse assessed as transient lethargy at 100 mg/kg administered as single dose via oral gavage for 3 days measured 3 days after final dose; format: organism-based; design: dose 100 mg/kg, route oral; settings: in vivo, 72 h
[21] = Cytotoxicity against human WI38 cells after 96 hrs by sulforhodamine B assay; format: cell-based; settings: WI-38, 96 h; outline: as §2
[22] = Toxicity in C57BL/6 mouse assessed as maximum tolerated dose administered as single dose via oral gavage for 3 days measured 4 hrs after final dose; format: organism-based; settings: in vivo; outline: as §3
[23] = Toxicity in C57BL/6 mouse assessed as maximum tolerated dose administered as single dose via oral gavage for 3 days measured twice daily for 1 week after final dose; format: organism-based; settings: in vivo; outline: as §3
[24] = system: Mycobacterium tuberculosis; experiment: Antibacterial activity against Mycobacterium tuberculosis infected in GKO C57BL/6 mouse assessed as bacterial number in lung at 30 mg/kg/day administered 14 days postinfection via oral gavage for nine consecutive days measured on day 24 postinfection; format: functional; outline: as §5
Mycolicibacterium phlei = experiment: Antibacterial activity against Mycobacterium phlei after 72 hrs; format: functional; outline: as §4
Mus musculus [25] = experiment: Toxicity in C57BL/6 mouse assessed as lethality at 300 mg/kg administered as single dose via oral gavage for 3 days measured 3 days after final dose; format: organism-based; design: dose 300 mg/kg, route oral; settings: in vivo, 72 h; outline: as §3
Mus musculus [26] = experiment: Toxicity in C57BL/6 mouse assessed as adverse effect at 30 mg/kg administered as single dose via oral gavage for 3 days measured after 3 days post final dose; format: organism-based; design: dose 30 mg/kg, route oral; settings: in vivo, 72 h
Staphylococcus aureus [27] = experiment: Antibacterial activity against tetracycline-effluxing Staphylococcus aureus XU212 after 72 hrs; format: functional; settings: XU212, 72 h; outline: as §6
[28] = system: Mycobacterium tuberculosis; experiment: Antibacterial activity against Mycobacterium tuberculosis H37Rv ATCC 27294 assessed as decrease in viable bacterial counts at 0.01 to 5 ug/ml after 14 days by spot-culture growth inhibition assay; format: functional, organism-based
Outline: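 Mid-exponential cultures (BCG rotated in 7H9/ADC/Tween 80; H37Rv standing in 7H9/OADC/Tween 80) diluted to 10³ cells/mL. 5 µL spotted onto 7H10 agar with 10% OADC containing compound at 0.01, 0.1, 0.5, 1 and 5 µg/mL. Incubated at 37 °C for 14 days. MIC taken as lowest concentration with no growth; no-compound well as growth control.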

[29] = system: Mycobacterium tuberculosis; experiment: Effect on trxC RNA expression in Mycobacterium tuberculosis H37Rv ATCC 27294 at 2 to 10 ug/ml after 6 hrs by microarray analysis; format: functional, organism-based; outline: as §1
[30] = system: Mycobacterium tuberculosis; experiment: Upregulation of Rv1335 RNA expression in Mycobacterium tuberculosis H37Rv ATCC 27294 at 2 to 10 ug/ml after 6 hrs by microarray analysis; format: functional, organism-based; outline: as §1
[31] = system: Mycobacterium tuberculosis; experiment: Upregulation of Rv3463 RNA expression in Mycobacterium tuberculosis H37Rv ATCC 27294 at 2 to 10 ug/ml after 6 hrs by microarray analysis; format: functional, organism-based; outline: as §1

With `CSSc1cccc[n+]1[O-]` the Activity [1] was “Active”, the IC50 (A549) was 0.22 µM and the Activity [2] was “Active”. For the same compound, the Activity [3] was “Active”, the MIC (Staphylococcus aureus [4]) was 2 µg/mL (≈ 11.5 µM) and the Activity [5] was “Active”. The IC50 (MCF7) was 0.35 µM, the inhibition [6] was “Active” and the Activity [7] was “Active”. For the same compound, the Activity (Mus musculus [8]) was “Toxic”, the MIC [9] was 8 µg/mL (≈ 46.2 µM) and the Activity [10] was “Active”. It also gave an Activity [11] of 99%, an MIC [12] of 8 µg/mL (≈ 46.2 µM) and a log10cfu [13] of 6.17. For the same compound, the MIC [14] was 8 µg/mL (≈ 46.2 µM), the Activity [15] was “Active” and the Activity [16] was “Active”. The Activity [17] was “Active”, the MIC (Staphylococcus aureus [18]) was 0.5 µg/mL (≈ 2.89 µM) and the IC50 (HT-29) was 1.84 µM. The MTD at 6 h [19] was 30 mg/kg, the Activity (Mus musculus [20]) was “Toxic” and the IC50 [21] was 0.8 µM. For the same compound, the MTD at 4 h [22] was 30 mg/kg, the MTD at 168 h [23] was 30 mg/kg and the log10cfu [24] was 8.17. For the same compound, the MIC (Mycolicibacterium phlei) was 2 µg/mL (≈ 11.5 µM), the Activity (Mus musculus [25]) was “Toxic” and the Activity (Mus musculus [26]) was “Non-toxic”. For the same compound, the MIC (Staphylococcus aureus [27]) was 1 µg/mL (≈ 5.77 µM), the Activity [28] was “Active” and the Activity [29] was “Active”. For the same compound, the Activity [30] was “Active” and the Activity [31] was “Active”.
